{
  "source": "ChEMBL document CHEMBL3044977",
  "about": "“Synthesis and fungicidal activity of enantiomerically pure (R)- and (S)-silicon-containing azole fungicides” (Bioorg Med Chem, 2004)",
  "key": {"[1]": {"test_system": "Rhizoctonia solani", "assay": "Fungicidal activity against Rhizoctonia solani assessed as inhibition of mycelial growth after 24 to 48 hr by agar dilution method", "assay_type": "functional, organism-based", "outline": "(§1)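 Agar dilution on potato dextrose agar. Test compounds were serially diluted in DMSO containing 10% Tween 20, and 0.1 mL of each dilution went into a petri dish with 10 mL of agar medium, which was then solidified. IC50 was taken as the concentration giving 50% inhibition.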"}, "[2]": {"test_system": "Pyricularia oryzae", "assay": "Fungicidal activity against Magnaporthe oryzae assessed as inhibition of mycelial growth after 24 to 48 hr by agar dilution method", "assay_type": "functional, organism-based", "outline": "as §1"}, "[3]": {"test_system": "Rhizoctonia solani", "assay": "Antifungal activity against Rhizoctonia solani infected compound pre-treated rice seedlings through submerged application assessed as concentration required to prevent rice sheath blight disease development measured per 10 acres after 7 days under greenhouse condition", "assay_type": "functional"}, "[4]": {"test_system": "Pyricularia oryzae", "assay": "Antifungal activity against Magnaporthe oryzae infected compound pre-treated rice seedlings through submerged application assessed as concentration required to prevent rice blast disease development measured per 10 acres after 7 days under greenhouse condition", "assay_type": "functional"}},
  "data": [
    {"smiles": "C[Si](C)(C)CC(O)(Cn1cncn1)c1ccc(F)cc1", "note": "(racemic) [SIMECONAZOLE]", "values": [
      {"measurement": "IC50", "setting": "[1]", "result": 0.042, "unit": "ppm"},
      {"measurement": "IC50", "setting": "[2]", "result": 1.25, "unit": "ppm"},
      {"measurement": "Activity", "setting": "[3]", "result": 25, "unit": "g"},
      {"measurement": "Activity", "setting": "[4]", "result": 100, "unit": "g"}
    ]},
    {"smiles": "C[Si](C)(C)C[C@](O)(Cn1cncn1)c1ccc(F)cc1", "values": [
      {"measurement": "IC50", "setting": "[1]", "result": 0.016, "unit": "ppm"},
      {"measurement": "IC50", "setting": "[2]", "result": 0.95, "unit": "ppm"},
      {"measurement": "Activity", "setting": "[3]", "result": 25, "unit": "g"},
      {"measurement": "Activity", "setting": "[4]", "result": 100, "unit": "g"}
    ]},
    {"smiles": "C[Si](C)(C)C[C@@](O)(Cn1cncn1)c1ccc(F)cc1", "values": [
      {"measurement": "IC50", "setting": "[1]", "result": 0.54, "unit": "ppm"},
      {"measurement": "IC50", "setting": "[2]", "result": 33.5, "unit": "ppm"},
      {"measurement": "Activity", "setting": "[3]", "result": ">100", "unit": "g"},
      {"measurement": "Activity", "setting": "[4]", "result": ">100", "unit": "g"}
    ]}
  ]
}
